Screens as filed in PubChem BioAssay.
The list is not random: actives were taken first. Their share in the collection is about 5.2%.
ALR inh: inhibitors of human sulfhydryl oxidase ALR; inhibition, % (no concentration beside the values); P55789; AID 485317; hit rate 3.8% among 290,000; purified ALR, DTT oxidation, H2O2 HRP-luminol luminescence;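 active = mean replicate inhibition above about 79%, with every replicate also reaching it, limit read from the data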
Target sequence (P55789 whole entry, looked up): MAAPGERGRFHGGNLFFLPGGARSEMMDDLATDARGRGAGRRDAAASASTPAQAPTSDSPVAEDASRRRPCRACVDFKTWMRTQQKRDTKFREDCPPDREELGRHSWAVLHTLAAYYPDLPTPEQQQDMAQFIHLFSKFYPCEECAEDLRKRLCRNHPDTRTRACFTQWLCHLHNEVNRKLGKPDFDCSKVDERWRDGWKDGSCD
M18AAP inhibitor: PfM18AAP enzyme inhibition. recombinant PfM18AAP, H-Glu-NHMec fluorogenic cleavage. inhibition, % at 7.35 µM. hit rate 1.2% among 290,000;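 active = inhibition above the campaign mean inhibition over all tested compounds plus 3 SD, cut at about 28% in these data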
HCV core dimer: HCV core protein dimerization inhibition; TR-FRET GST/Flag-core106 dimerization, 1536-well; hit rate 0.33% among 300,000; AID 1899; inhibition, % at 5 µM;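 active = inhibition above the mean of all tested compounds plus 3 SD, set per screening campaign, cut at about 45% in these data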
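assay system = GST-tagged and Flag-tagged HCV core protein residues 1-106 | controls = unlabelled core106 and no-GST-core106 wells | incubation = compound-protein-antibody incubation 4 h at 22.5 °C | probe or stimulus = Eu donor and XL665 acceptor anti-tag antibodies | read-out = % inhibition based on acceptor/donor emission ratio | signal = TR-FRET 671 and 617 nm emission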
NS3 helicase inh: blocks Hepatitis C virus NS3 helicase unwinding; NS3 helicase DNA unwinding, Cy5 molecular beacon fluorescence; inhibition, % at 10.9 µM; hit rate 0.56% among 290,000; AID 1800;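 active = inhibition above the mean of all tested compounds plus 3 SD, set per campaign, cut at about 35% in these data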
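System: HCV NS3 helicase fragment; control set: DMSO and thioflavine S; technique: Cy5 fluorescence at 0 and 60 min, beacon hairpin quenching; reagent: beacon DNA duplex substrate plus ATP; replicates: singlicate; schedule: 1 h reaction at 25 °C, ATP-initiated; medium: MOPS buffer pH 6.5 with MgCl2, DTT, Tween20, BSA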
ZTA DNA inh: blocks Epstein-Barr virus ZTA, an EBNA-1 counter-screen; ZTA-DNA binding, fluorescence polarization; inhibition, % at 11 µM; AID 2234; hit rate 0.15% among 320,000; P03206; in the data active = inhibition above about 33%
Target sequence (P03206 whole entry, looked up): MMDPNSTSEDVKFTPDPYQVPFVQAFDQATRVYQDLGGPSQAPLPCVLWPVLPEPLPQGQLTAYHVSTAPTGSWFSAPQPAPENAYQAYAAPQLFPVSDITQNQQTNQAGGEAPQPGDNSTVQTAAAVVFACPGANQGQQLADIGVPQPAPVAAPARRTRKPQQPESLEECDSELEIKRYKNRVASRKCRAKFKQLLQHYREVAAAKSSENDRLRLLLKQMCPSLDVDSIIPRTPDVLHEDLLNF
EBNA-1 inh: blocks EBNA-1 binding to DNA; EBNA-1 DNA binding, fluorescence polarization; inhibition, % at 14.8 µM; hit rate 0.34% among 300,000; in the data active = inhibition above about 28%
Hits are given with their value; . = inactive; / = no result given.

SMILES	ALR inh	M18AAP inhibitor	HCV core dimer	NS3 helicase inh	ZTA DNA inh	EBNA-1 inh
CC(=O)CSc1ncnc2scc(-c3ccc(F)cc3)c12	.	.	.	.	.	.
CCCc1cc(=O)[nH]c(SCC(=O)c2cc(C)n(C3CC3)c2C)n1	.	.	.	.	.	.
O=C(CN1C(=O)c2ccccc2S1(=O)=O)Nc1ccccc1	.	.	.	.	.	.
O=c1oc2ccccc2n1CSc1nc2ccccc2s1	.	.	.	.	.	.
O=C(NC(=S)Nn1cnc2c(cnn2-c2ccccc2)c1=O)c1ccc(Oc2ccccc2)cc1	.	.	.	.	.	31
Cc1cc(NS(=O)(=O)c2ccc(NC(=O)Nc3cccc(Cl)c3)cc2)no1	98	.	.	.	.	.
COc1ccc(-n2c(C)cc(C(=O)CSc3nn4c(=O)c(C(C)(C)C)nnc4s3)c2C)cc1	.	.	.	.	.	.
O=S(=O)(NC1=NCCCCC1)c1ccc2sc(NS(=O)(=O)c3ccc4ccccc4c3)nc2c1	87	.	.	.	.	.
COc1cccc(CNCCc2c[nH]c3ccccc23)c1OCc1ccc(F)cc1	.	.	.	.	.	.
Cc1cc(C)n(CCNC(=O)C2CCC(=O)N(Cc3ccc(Cl)cc3)C2)n1 (stereo not given)	.	.	.	.	.	.
O=C(c1ccccc1)N1CCN(C(=O)c2nn3c(C(F)(F)F)cc(-c4ccccc4)nc3c2Br)CC1	.	.	.	.	.	.
CCOc1ccccc1N1CCN(C(=O)Nc2ccc(Cl)c(Cl)c2)CC1	.	.	.	.	.	.
O=C(NCCc1ccccc1)C1COc2ccccc2O1 (stereo not given)	.	.	.	.	.	.
Cc1c(CCC(=O)NCC(=O)NCC(=O)O)c(=O)oc2cc3oc4c(c3cc12)CCCC4	/	.	.	.	.	.
COc1ccccc1N1CCN(C(c2cccs2)C(C)NC(=O)C(=O)N2CCCCC2)CC1 (stereo not given)	.	.	.	.	.	.
COc1ccc(/C=N/NC(=O)c2cccc(S(=O)(=O)N3CCCC3)c2)cc1O	97	/	/	/	.	/
COc1ccc(CCC(=O)NNC(=O)c2ccc(OC)cc2)cc1	/	.	.	.	.	.
CCCCc1ccc(NC(=O)CSc2nc(=O)n(CCN(CC)CC)c3c2CCCC3)cc1	98	/	.	/	.	.
S=C(NC1CC1)N1CCN(c2ccc(Cl)cc2)CC1	97.6	.	.	.	.	.
Cn1c(CSc2nc3ccccc3s2)n[nH]c1=S	98	30	.	.	.	.
CCNC(=S)NNC(=O)c1csc(C)c1	.	28	.	.	.	.
Cc1ccc(CNC(=O)c2ccc(OCC(C)C)cc2)n1C	.	.	/	.	/	/
COc1ccccc1NC(=O)c1cccc(S(=O)(=O)N2CCOCC2)c1	.	.	.	.	.	.
COc1ccccc1/C=C/C(=O)NCC(=O)N/N=C/c1ccccc1	.	.	.	.	.	.
COc1ccc(S(=O)(=O)n2nc(OC(=O)c3ccco3)cc2N)cc1	97	.	.	.	.	.
SMILES	ALR inh	M18AAP inhibitor	HCV core dimer	NS3 helicase inh	ZTA DNA inh	EBNA-1 inh
COc1ccc(N=C(N(C)C)P(=O)(N(C)C)N(C)C)cc1	99	.	.	.	.	.
O=C(N/N=C/c1cccnc1)c1cc(-c2ccc(Br)cc2)nc2ccccc12	.	.	/	.	/	/
CCc1ccc(CNC(=O)C2CCCN(c3nn4c(=O)cc(C)nc4s3)C2)cc1 (stereo not given)	.	.	.	.	.	.
COc1ccccc1OCC(=O)Nc1ccc(S(=O)(=O)Nc2cc(C)on2)cc1	89	.	.	.	.	.
O=C(COC(=O)c1ccc2ncsc2c1)NC(=O)c1ccccc1	.	31	.	.	.	.
N#Cc1cc([N+](=O)[O-])ccc1NC(=O)COC(=O)CN1C(=O)C2CCCCC2C1=O (stereo not given)	.	/	/	/	/	/
CCOC(=O)c1ccccc1NC(=O)c1ccc2nc[nH]c2c1	/	.	.	.	.	.
Cc1cccc(CCNC(=O)CNS(=O)(=O)c2ccc3nc(C)sc3c2)c1	.	.	.	.	.	.
Cc1oc(-c2ccccc2F)nc1CS(=O)(=O)CC(=O)NC1CCCC1	.	.	.	.	.	.
COc1cc(/C=N/Nc2ncc(C(F)(F)F)cc2Cl)cc(OC)c1OC	.	.	.	.	.	.
CC1=NN(Cc2ccccc2)C(=O)C1C(c1ccccc1)C(C#N)C#N (stereo not given)	98	.	.	.	.	.
CCCC(c1nnnn1CC1CCCO1)N1CCN(c2ccccc2)CC1 (stereo not given)	98.2	.	.	.	.	.
O=C(c1sc2ccccc2c1Cl)N1CCN(CCc2ccccn2)CC1	.	.	.	.	.	.
COc1ccc(N(CC(=O)NCc2ccco2)C(=O)CCC(=O)Nc2nccs2)c(OC)c1	.	.	.	.	.	.
O=C(O)C1Nc2ccc(OC(F)(F)F)cc2C2C=CCC12 (stereo not given)	96.8	/	.	/	.	.
O=c1cc(CCl)nc2sc3ccccc3n12	/	.	.	.	.	.
COc1ccc(C(=O)Nc2ccccc2N2CCCC2)cc1S(=O)(=O)N1CCOCC1	98	/	.	/	.	.
COc1cc(NS(=O)(=O)c2ccc(NC(=O)COc3cccc(C)c3)cc2)nc(OC)n1	98	.	.	.	.	.
COc1ccc(S(=O)(=O)n2nc(OC(=O)c3ccccc3)cc2N)cc1	/	.	.	.	.	.
CCOC(=O)c1ccccc1NC(=O)c1ccc2nccnc2c1	.	.	54	.	.	.
Cc1ccccc1-n1ncc(C(C)NS(=O)(=O)c2sccc2C)c1C (stereo not given)	.	.	.	.	.	.
COc1ccc(CCN(C)C/C=C/c2ccccc2[N+](=O)[O-])cc1OC	.	.	/	.	/	/
CCOC(=O)c1ccccc1NC(=O)/C=C/C(=O)O	98	.	.	.	.	.
CCN(CC)S(=O)(=O)c1cccc(-c2n[nH]c(=S)n2/N=C/c2ccc(OC(F)F)cc2)c1	98	.	.	.	.	.
CS(=O)(=O)Nc1ccccc1C(=O)N1CCN(c2ccccc2)CC1	98	.	.	.	.	.
SMILES	ALR inh	M18AAP inhibitor	HCV core dimer	NS3 helicase inh	ZTA DNA inh	EBNA-1 inh
Brc1cc(Br)c2nc(-c3cccs3)ccc2c1	.	.	48	.	.	.
O=C1/C(=C\c2cccc(O)c2)SC(=S)N1Cc1ccccc1	.	.	.	.	.	.
COc1cc(/C=N/NC(=S)NCCN2CCOCC2)ccc1O	99	.	.	.	.	.
S=c1[nH]nc(-c2ccco2)n1/N=C/c1ccc(Cl)c(Cl)c1	.	.	.	.	.	.
CCN1C(=S)SC(=O)C1=C1C=C(C)N(CCO)C(C)=C1	99	.	.	.	.	.
O=C(O)Cc1cn(-c2ccccc2)nc1-c1ccccc1	.	.	.	.	.	.
COc1c(/C=N/Nc2ccc(C(=O)O)cc2)c(CCN(C)C(C)=O)cc2c1OCO2	97	.	.	.	.	.
Cc1cccc(NS(=O)(=O)c2cc(C(=O)N3CCc4ccccc4C3)ccc2Cl)c1C	.	.	.	.	.	.
Cc1ccc(NC(=O)CCNS(=O)(=O)c2ccccc2F)cc1S(=O)(=O)N1CCOCC1	.	/	.	/	.	.
